Bioassay records from PubChem.
IDE cell activ – IDE (human) activation, cell-based; P14735; HEK cells, FAbeta-B cleavage, fluorescence polarization; 0% vehicle, 100% cell-free pure enzyme wells; 340,000 tested, 0.073% active; AID 493087; activation, % at 5.96 µM;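 active = activation above the mean of all tested compounds plus 3 SD, set per screening campaign, cut at about 17% in these data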
Target sequence (P14735 whole entry, looked up): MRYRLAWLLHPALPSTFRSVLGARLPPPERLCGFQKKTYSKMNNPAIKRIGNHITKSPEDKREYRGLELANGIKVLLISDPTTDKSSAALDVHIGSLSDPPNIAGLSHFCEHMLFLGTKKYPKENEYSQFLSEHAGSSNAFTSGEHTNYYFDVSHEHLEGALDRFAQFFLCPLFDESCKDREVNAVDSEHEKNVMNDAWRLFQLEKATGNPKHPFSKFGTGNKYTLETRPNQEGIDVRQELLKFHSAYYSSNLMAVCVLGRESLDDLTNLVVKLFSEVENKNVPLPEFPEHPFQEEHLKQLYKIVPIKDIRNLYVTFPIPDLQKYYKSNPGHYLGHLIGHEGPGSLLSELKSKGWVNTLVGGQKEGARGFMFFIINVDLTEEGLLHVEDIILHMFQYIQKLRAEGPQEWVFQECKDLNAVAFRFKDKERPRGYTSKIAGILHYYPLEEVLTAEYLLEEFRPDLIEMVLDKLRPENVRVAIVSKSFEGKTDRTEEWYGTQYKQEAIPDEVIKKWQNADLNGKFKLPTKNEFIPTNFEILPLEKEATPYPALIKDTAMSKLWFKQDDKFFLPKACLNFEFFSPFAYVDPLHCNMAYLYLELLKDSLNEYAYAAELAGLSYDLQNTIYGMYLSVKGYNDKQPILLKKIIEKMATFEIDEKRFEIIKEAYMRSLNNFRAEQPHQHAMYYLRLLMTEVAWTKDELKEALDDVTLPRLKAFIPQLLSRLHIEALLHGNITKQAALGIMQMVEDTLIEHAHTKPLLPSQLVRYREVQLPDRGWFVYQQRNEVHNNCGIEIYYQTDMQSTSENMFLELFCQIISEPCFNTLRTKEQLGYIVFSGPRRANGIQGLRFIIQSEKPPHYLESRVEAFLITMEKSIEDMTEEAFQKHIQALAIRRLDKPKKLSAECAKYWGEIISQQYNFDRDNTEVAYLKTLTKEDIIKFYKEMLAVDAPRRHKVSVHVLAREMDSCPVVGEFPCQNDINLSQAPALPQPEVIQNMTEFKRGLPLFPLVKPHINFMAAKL
Tb MetRS inh – Trypanosoma brucei MetRS inhibition | purified T. brucei MetRS, ATP depletion, Kinase-Glo luminescence | inhibition, % at 11.9 µM | 360,000 tested, 0.4% active;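 active = inhibition above a per-plate cutoff of the control wells' mean inhibition plus 3 SD, cut at about 5.5% in these data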;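 note: 0% = DMSO wells median and 100% = median of wells with control inhibitor compound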
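Material – parasite MetRS enzyme · Medium – HEPES-MgCl2-KCl buffer plus DTT, spermine, BSA, pyrophosphatase · Reagent – ATP, methionine and E. coli bulk tRNA substrates · Times – 15 min enzyme-compound preincubation, 2 h reaction, 10 min detection, 25 °C · Measured by – luminescence of leftover ATP · Evaluation – percent inhibition relative to median high and low control wells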
HDAC3 inhib – human HDAC3 inhibition; inhibition, % at 8.3 µM; O15379; 320,000 tested, 0.15% active; recombinant HDAC3, fluorogenic peptide/trypsin coupled, fluorescence; in the data active = inhibition above about 26%, passing the limit was not always enough
Efflux pump inh – inhibitors of Candida antifungal efflux pumps expressed in yeast. inhibition, % at 10 µM. AID 485275. 330,000 tested, 0.44% active. S. cerevisiae Candida pump triplex, Nile Red efflux;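 active = plate passing quality check with inhibition over a set limit, or well fluorescence over plate mean plus 4 SD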;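 note: Nile Red retained in pooled yeast measured as flow cytometry median fluorescence; 0% = buffer negative control and 100% = Enniatin B positive control; higher means more Nile Red kept so more efflux inhibition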
IDE cell inh – cellular human IDE inhibition; P14735; HEK cells, FAbetaB cleavage, fluorescence polarization; inhibition, % at 5.59 µM; 320,000 tested, 0.41% active; AID 434962;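 active = percent inhibition above the average of all tested compounds plus 3 SD, set per screening campaign, cut at about 16% in these data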;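 note: IDE supplied by intact live HEK cells; FP after avidin binding of uncleaved biotin substrate so inhibition keeps polarization high; 0% = DMSO wells and 100% = 60 µM reference IDE inhibitor Ii1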
Yeast superoxide – caloric restriction mimetics inhibiting age-related superoxide in yeast. S. cerevisiae aged cells, superoxide DHE fluorescence; active compounds read low. superoxide response (% of plate mean), % at 10 µM. 330,000 tested, 0.18% active;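 active = superoxide response under a set limit, about three screen SD below normal, cut at about 65% in these data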;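 note: yeast aged for seven days with compound at 30 °C before DHE staining; 100% = average MFI of all compound-treated wells on the plate with controls excluded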
IDE cell inh cf – confirmation of human insulin-degrading enzyme inhibitors in cells. shares compounds with IDE cell inh. HEK cells, FAbetaB cleavage, fluorescence polarization. inhibition, % at 5.59 µM. 1,200 tested, 51% active. AID 435028;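 active = mean inhibition across triplicate wells above the cutoff set by the earlier primary insulin-degrading enzyme screen, cut at about 16% in these data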;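 note: 0% = DMSO wells and 100% = 60 µM reference IDE inhibitor Ii1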
HEK cytotox – kills HEK cells in IDE inhibitor counter-screen; HEK293 cytotoxicity, ATP luminescence; shares compounds with IDE cell inh; inhibition, % at 5.59 µM; 1,200 tested, 28% active; in the data active = inhibition above about 22%;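 note: 0% = vehicle wells and 100% = reference cytotoxic drug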
FP fluor counter – fluorescent artifact in IDE inhibitor FP assay. shares compounds with IDE cell inh. FP counterscreen for fluorescent artifacts, IDE probe project. IC50, µM. 30 tested, under 10 active. AID 588718; call rule not given here
* hit, by the source's call; nt = no result given. The list is not random: actives were taken first. Their share in the collection is about 1.4%.

SMILES	IDE cell activ	Tb MetRS inh	HDAC3 inhib	Efflux pump inh	IDE cell inh	Yeast superoxide	IDE cell inh cf	HEK cytotox	others
C#CCOCCOCCOCCNc1nc(N2CCN(C(=O)[C@H]([C@@H](C)CC)n3cc([C@@H](N)CC(C)C)nn3)CC2)nc(N2CCN(C(=O)[C@H](Cc3ccc(O)cc3)n3cc([C@@H](N)C(C)CC)nn3)CC2)n1 (stereo partly specified)	1	0	-6	0	16*	105	3	6
CC(=O)NC(c1cccs1)c1cc([N+](=O)[O-])c2cccnc2c1O (stereo unspecified)	7	0	-7	0	27*	122	6	27*
Cc1cccc(C=Nc2ccc3c4c(cccc24)CC3)c1O	-1	0	-32	1	33*	94	9	3
C=CCN(C(=O)CSc1nc2[nH]ncc2c(=O)n1-c1ccccc1OC)c1ccccc1	-13	-1	nt	0	18*	134	13	3
O=c1c2cc(F)ccc2sn1-c1ccccc1	-25	0	-6	0	60*	126	33*	83*
O=C(O)CSCC(=O)N1CCN(c2ccnc3cc(Cl)ccc23)CC1	-14	-2	2	0	30*	120	6	6
O=C(c1cccc2nccnc12)N1CCCC(Nc2ccc(F)c(F)c2)C1 (stereo unspecified)	0	0	2	0	-7	91	nt	nt
COc1cc(NC(=O)CN2C(=O)COc3ccccc32)cc(OC)c1	-3	0	nt	nt	nt	nt	nt	nt
CN(C)S(=O)(=O)c1cccc(-c2nn(-c3ccccc3)cc2/C=C2\SC(=S)NC2=O)c1	-1	0	-3	0	26*	111	-3	23*
COc1ccc(CCCc2nnc(SCC(=O)Nc3cccc(C)c3)o2)cc1	0	0	7	0	2	93	nt	nt
Cc1ccc(N2CCN(C3=NC(=O)/C(=C\c4cn[nH]c4-c4ccccc4)S3)CC2)cc1	-16	0	-9	0	31*	99	2	26*
COCCN1C(=O)CSCC1(C)C(=O)NC(C)C (stereo unspecified)	nt	-1	nt	nt	nt	nt	nt	nt
O=C(CC1Sc2ccccc2NC1=O)Nc1cccc(-c2nnc3n2CCCCC3)c1 (stereo unspecified)	-14	-1	0	0	17*	95	9	6
COc1ccc(C(=O)NNC(=O)CSc2nnc(-c3ccc(O)cc3)n2C)cc1	3	-1	4	0	12	100	nt	nt
COc1cccc(S(=O)(=O)N(C)C[C@H]2Oc3ncc(Br)cc3C(=O)N([C@@H](C)CO)C[C@@H]2C)c1	nt	-1	nt	nt	nt	nt	nt	nt
Cn1c(/C=N/NC(=O)c2ccccc2Br)nc2ccccc21	-17	-1	7	0	20*	147	3	17
CNC(=S)N1CCN(c2nc(-c3ccc(Cl)cc3)cs2)CC1	-13	0	-5	0	18*	104	8	23*
COc1ccccc1N(C)c1cc2c(c3c1ccn3C)C1CCC2O1 (stereo unspecified)	nt	1	nt	nt	nt	nt	nt	nt
O=C(c1cccc(N2C(=O)C3C4C=CC(C4)C3C2=O)c1)N1CCN(c2ccccc2Cl)CC1 (stereo unspecified)	-8	0	-1	0	12	105	nt	nt
Cn1c(SCc2nc3ccccc3[nH]2)nnc1-c1cccc(Cl)c1	nt	nt	nt	nt	nt	nt	nt	nt	FP fluor counter=>55
O=C(O)c1ccccc1-c1c2cc(I)c(=O)c(I)c-2oc2c(I)c(O)c(I)cc12	-174	-2	10	0	147*	96	91*	27*
CCc1nc2ccc(C(=O)N(C)Cc3ccco3)cn2c1N(CC)Cc1cccc(Br)c1	nt	0	nt	nt	nt	nt	nt	nt
O=S(=O)(Nc1cccc2c1CCCC2)c1ccc(Cl)cc1	2	0	8	0	4	88	nt	nt
COc1ccc2nc(N3CCN(C(=O)c4ccc5ncsc5c4)CC3)sc2c1	-20	0	2	0	17*	103	11	30*
COc1ccccc1CN1C[C@@H]2C[C@@H](c3ccc4nsnc4c3)N3CCC[C@@]23C1=O	-4	0	0	0	19*	99	7	15
SMILES	IDE cell activ	Tb MetRS inh	HDAC3 inhib	Efflux pump inh	IDE cell inh	Yeast superoxide	IDE cell inh cf	HEK cytotox	others
C#CCN1C(=O)S/C(=C/C=C/c2ccc(N(C)C)cc2)C1=O	-44	-1	0	1	41*	93	57*	27*
O=C(N/N=C/c1ccc([N+](=O)[O-])o1)C(=O)Nc1ccc(C(=O)O)cc1	4	-1	1	0	-2	106	nt	nt
CC(=O)Nc1ccc(S(=O)(=O)NCCNS(=O)(=O)c2ccc(NC(C)=O)cc2)cc1	5	0	-3	0	3	99	nt	nt
COc1ccc(-c2ccc3c(c2)S(=O)(=O)c2cccc(C(=O)NC4CC4)c2C3=O)cc1OC	2	0	0	0	3	82	nt	nt
NC(=O)CC(NC(=O)OCc1ccccc1)C(=O)O (stereo unspecified)	2	-1	0	0	0	88	nt	nt
CCOC(=O)Cc1csc(SCC(=O)NC2CCC(C)CC2)n1 (stereo unspecified)	3	-1	1	0	4	114	nt	nt
O=C(O)CCCC(=O)Nc1ccc(Br)cc1	0	-1	-3	0	0	86	nt	nt
CCN1CCN(c2ccc(S(=O)(=O)N3CCOCC3)cc2NC(=O)c2ccc(C(F)(F)F)cc2)CC1	1	0	-4	0	1	91	nt	nt
CCCCNC(=O)N1CCN(c2ccnc3cc(Cl)ccc23)CC1	-18	0	1	0	19*	94	11	18
COC(=O)c1ccc(OC(=O)c2cccnc2SC)cc1	5	0	1	0	0	96	nt	nt
COC(=O)C[C@@H]1CC[C@@H](NS(=O)(=O)c2cccc(OC)c2)[C@@H](CO)O1	nt	-1	nt	nt	nt	nt	nt	nt
Cc1[nH]c2ccc(C(=O)NCCCN3CCCC3)cc2c1C	2	0	0	1	1	99	nt	nt
CCC(=O)NN1CCc2cc3ccc(C)cc3nc21	8	0	-10	0	1	106	nt	nt
O=C(Nc1ccccc1SCC1CSc2nc3ccccc3c(=O)n21)c1ccccc1 (stereo unspecified)	-37	0	2	0	18*	90	10	20
CCOC(=O)C1CCCN(C2=NC(=O)/C(=C/c3ccc(O)c(OCC)c3)S2)C1 (stereo unspecified)	-25	-1	6	0	23*	104	72*	11
